Diaph act CS – compounds boosting diaphorase resazurin reduction – biochemical, uHTS, resorufin fluorescence, counter-screen for diaphorase-coupled primary assays, primary screen; Diaphorase/resazurin coupled assay, 16 min; stronger effect = higher value; 1 = vehicle wells, 0 = NADH-free wells; activation factor at 20 µM; actives 0.005% (n = 190,000); AID 1229, 2008;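 active means diaphorase activity raised at least twofold by the compound at 20 µM; inactive means activation factor below 2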
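Test system: Clostridium kluyveri diaphorase, purified enzyme. Buffer or medium: 50 mM HEPES pH 7.4 buffer plus MgCl2 and Tween 20. Also added: 0.114 mM NADH and 0.1 mM resazurin, final amounts. Dosing: compound 20 µM once, DMSO 1%. Schedule: 16 min enzyme reaction, ambient temperature. Detection: fluorescence of resorufin, 544 nm excitation, 590 nm emission.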
Diaphorase inh – diaphorase inhibitors and chemical oxidizers, primary screen, counter-screen for diaphorase-coupled primary assays, biochemical, uHTS, resorufin fluorescence; diaphorase resazurin-to-resorufin fluorescence, NADH, 16 min; bacterial (C. kluyveri) enzyme, not human; inhibition, % at 20 µM; actives 0.69% (n = 190,000); AID 1217, 2008;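 active means primary screen inhibition at 20 µM above a set limit, cut at about 50% in these data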;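 further: plate controls were DMSO with full reaction for no effect and wells lacking NADH for full effect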
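Test system: bacterial diaphorase enzyme (C. kluyveri); Quantity: 0.14 U/mL diaphorase, enzyme working solution; Times: reaction incubation of 16 min at room temperature; Measured by: fluorescence of resorufin formed from resazurin, Ex 544/Em 590 nm; Benchmarks: positive control minus NADH, DMSO neutral control.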
ROMK mod – ROMK potassium channel modulators, primary screen, cell-based, thallium flux, MLSMR library; Tet-inducible ROMK, thallium flux fluorescence; actives lie on both sides; B-score at 10 µM; actives 2% (n = 130,000); ATP-sensitive inward rectifier potassium channel 1 (Homo sapiens), P48048;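 active means signal ratio slope over the read window, or its plate-corrected B-score, at least 3 SD from the plate mean, either direction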;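 further: B-score of the F/F0 ratio slope over 7 to 12 s after thallium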
Target sequence (P48048 whole entry, looked up): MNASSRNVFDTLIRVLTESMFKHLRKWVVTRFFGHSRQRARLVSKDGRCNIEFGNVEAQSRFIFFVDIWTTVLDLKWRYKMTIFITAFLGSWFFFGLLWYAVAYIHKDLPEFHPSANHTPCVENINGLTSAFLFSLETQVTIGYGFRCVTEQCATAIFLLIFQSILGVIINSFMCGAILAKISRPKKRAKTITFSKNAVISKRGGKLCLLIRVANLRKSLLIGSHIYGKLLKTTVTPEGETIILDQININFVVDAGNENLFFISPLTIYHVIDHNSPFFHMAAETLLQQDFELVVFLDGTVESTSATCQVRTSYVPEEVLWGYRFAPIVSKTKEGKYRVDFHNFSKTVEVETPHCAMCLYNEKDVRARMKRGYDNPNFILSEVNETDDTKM
L major viab – Leishmania major promastigote growth inhibition, primary screen | Leishmania major promastigotes, resazurin fluorescence viability | inhibition, % at 10 µM | actives 9% (n = 200,000); in the data active means inhibition above about 50%;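 further: promastigotes grown with compound for 44 hours at 28 °C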
Cl transport mod – KCC2 cotransporter modulators, thallium flux, primary screen, cell-based, HEK293 KCC2, FluoZin-2 fluorescence, MLSMR | actives 2.2% (n = 190,000) | Solute carrier family 12 member 5 (Homo sapiens), Q9H2X9 | B-score of Tl+ flux slope (higher = more flux/activation; lower = inhibition) at 10 µM | KCC2 cells, thallium flux FluoZin-2 fluorescence;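 active means thallium flux slope and its plate-corrected score both differing from the plate sample mean at a set confidence after two filtering rounds, in either direction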;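 further: slope of fluorescence scaled to starting intensity during 10 to 20 s after thallium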
WT yeast gro inh – growth inhibition of WT strain, primary screen, mitochondrial fusion inhibitor project, WT and mutant strains, chemical genetic | mitochondrial fusion phenotypic screen | inhibition, % at 10 µM | actives 2.1% (n = 190,000); in the data active means inhibition above about 58%; tested in S. cerevisiae
* = called active by the depositor; . = no result shown. Rows were chosen to be rich in hits. Some 12% of all compounds tested hit in one or more screens of this group.

SMILES	Diaph act CS	Diaphorase inh	ROMK mod	L major viab	Cl transport mod	WT yeast gro inh
CCOC(=O)c1c(NC(=O)/C=C/C(=O)O)sc(C)c1-c1ccc(C(C)(C)C)cc1	0.7	29	-0.084	100*	-0.67	55
CC(Oc1ccc(Br)cc1)C(=O)Nn1c(=S)[nH]c2ncccc2c1=O (stereo not drawn)	0.6	36	.	-1	0.072	-27
O=C(CSc1nc2ccccc2c(=O)n1-c1ccc(F)c(Cl)c1)Nc1cccc(S(=O)(=O)N2CCOCC2)c1	0.7	28	0.03	41	0.052	7
S=C(Nc1ccc(Br)cc1)N1CCN(C2CCCCC2)CC1	0.9	9	.	88*	.	19
CCCCNC(=O)N(c1c(N)n(Cc2ccccc2)c(=O)[nH]c1=O)C1CCCC1	0.8	15	-1.1	-1	-0.79	-21
O=C1C(=O)N(CCN2CCOCC2)C(c2ccccn2)/C1=C(/O)c1ccccc1 (stereo not drawn)	0.6	37	-0.072	5	.	-8
CCN(Cc1ccccc1)C(c1ccc(C(F)(F)F)cc1)c1nnnn1C(C)(C)C (stereo not drawn)	.	.	.	28	-0.26	73*
CCOc1ccc2oc(C(=O)NC3CC(C)(C)NC(C)(C)C3)c(C)c2c1	1.1	-7	-1.1	82*	1.2	-9
COc1cccc(C2c3[nH]c4ccccc4c3CCN2Cc2cccn2-c2ncccn2)c1 (stereo not drawn)	0.7	29	-0.31	11	-1.7	17
O=C(CN(Cc1ccco1)C(=O)CCC(=O)Nc1ccccn1)NCCc1ccccc1	0.8	15	.	98*	-0.49	-7
O=[N+]([O-])c1cc(C(F)(F)F)ccc1N1CCN(S(=O)(=O)c2ccc3ccccc3c2)CC1	0.8	17	.	3	1.1	11
Cc1ccc(Nc2nc(=O)c3cc([N+](=O)[O-])ccc3s2)cc1	.	.	.	.	2.5	.
CCn1c(-c2ccc(-c3ccccc3)cc2)c[nH]c1=S	0.9	14	-2.2	16	0.38	-5
CCOC(=O)N1CCC(N2CCCC(C(=O)c3cc(F)ccc3OC)C2)CC1 (stereo not drawn)	0.9	14	-0.49	82*	0.93	-8
O=C(NC(=S)Nc1ccc(CN2CCOCC2)cc1)c1ccc([N+](=O)[O-])cc1Cl	0.7	29	-0.17	100*	2.1	5
CCNC(=S)N(CCc1c(C)[nH]c2ccc(C)cc12)Cc1cc(OC)c(OC)c(OC)c1	0.7	28	-2	12	-0.41	-10
CCCCCc1ccc(C(=O)CCCC)c(=S)[nH]1	0.4	57*	3.8*	14	119*	66*
Cc1ccc(C)c(N2CCN(C(=O)Nc3ccc4c(c3)N(C)C(=O)CS4)CC2)c1	0.9	10	-0.6	50*	0.4	50
CC(CCc1ccccc1)NC(=O)c1cccs1 (stereo not drawn)	0.9	12	.	-1	.	1
CSc1ccc(Cl)c(C(=O)NCCOc2cc(C)ccc2C(C)C)c1	0.9	14	-1.2	2	-1.2	62*
COc1ccc(OC)c(/C=N/N(C)c2ccccc2)c1	0.9	12	.	60*	0.046	27
Cc1ccccc1CC1(CO)CCCN(Cc2ccn[nH]2)C1 (stereo not drawn)	0.9	11	-0.048	10	2.2	-1
COc1c(Cl)cnn(-c2ccc(Cl)c(Cl)c2)c1=O	1	-4	-0.92	1	-1.3	-10
Cc1cc(NC(=O)c2cccc(Oc3ccccc3)c2)n[nH]1	0.8	19	0.16	-10	-0.86	20
O=C(COC(=O)c1cn(-c2ccccc2)nc1-c1ccccc1)c1cccc([N+](=O)[O-])c1	0.9	8	.	0	0.29	-2
SMILES	Diaph act CS	Diaphorase inh	ROMK mod	L major viab	Cl transport mod	WT yeast gro inh
COc1cc(OC)c(OC)cc1CN1CCN(Cc2cccn2C)CC1	0.9	6	.	6	0.84	-10
COc1ccc2cc(C(c3nnnn3Cc3ccccc3)N3CCCCCC3)c(=O)[nH]c2c1 (stereo not drawn)	0.6	43	.	36	-1.9	.
CN1CCCN(Cc2ccc(Cl)cc2Cl)CC1	1	0	0.0062	98*	-0.063	.
CCc1c(C)sc(NC(=O)c2ccccc2[N+](=O)[O-])c1C(N)=O	0.9	8	-0.091	6	0.96	2
COc1ccccc1C1CC(=O)NC(C)=C1C(=O)OC(C)C (stereo not drawn)	0.8	16	0.43	3	0.2	-15
CC(=O)c1cccc(NC(=O)C2C(c3ccccc3)C2(Cl)Cl)c1 (stereo not drawn)	0.7	26	.	33	-1.3	36
COc1cc(/C=N/Nc2nc(N3CCCC3)nc(N3CCCC3)n2)ccc1O	1	0	1.2	97*	-1.4	29
CCN(CC)CCNC(=O)c1cc2c(-c3ccc(Cl)cc3)nn(C)c2s1	1	1	.	100*	.	18
Fc1ccc(C(c2nnnn2C2CCCC2)N2CCN(Cc3ccccc3)CC2)cc1 (stereo not drawn)	0.7	25	.	36	-0.73	-16
Cc1nc(NC(=O)c2ccc(Cl)cc2)sc1Cc1ccc2c(c1)OCO2	0.8	20	.	73*	-0.37	1
C=CCn1c(SCc2csc(C)n2)nc2sc3c(c2c1=O)CCCC3	1	2	0.6	0	.	70*
CCN(CC)S(=O)(=O)c1ccc(N=Cc2c(C)c(C#N)c(=O)n(C)c2O)cc1	0.9	6	.	-5	0.61	-10
CCOC(=O)N1CCC(NS(=O)(=O)c2ccc(C#N)cc2)CC1	.	.	1.4	.	0.13	.
CCNC(=S)N1CCc2cc(OC)c(OC)cc2C1COc1ccc(OC)cc1 (stereo not drawn)	1	4	0.89	68*	-1.2	-5
CCn1cnc2c1c(=O)n(CC(=O)N1CCc3ccccc31)c(=O)n2Cc1ccccc1	0.7	30	.	34	-1.4	4
COc1cc2cc(C(c3nnnn3C3CCCC3)N3CCCCC3)c(=O)[nH]c2cc1OC (stereo not drawn)	0.8	20	.	-1	1.1	-13
COC(=O)Nc1ccc(S(=O)(=O)N2CCCc3ccccc32)cc1	0.8	17	.	42	.	-1
COc1ccc(N(C(=O)CNS(=O)(=O)c2ccccc2)C(C(=O)NCc2ccco2)C(C)C)cc1 (stereo not drawn)	1	-1	-0.03	-2	-0.56	-19
c1ccc(CN2CCN(Cc3nnc(-c4ccccc4)o3)CC2)cc1	1	-2	0.23	80*	-1.2	-7
CCCCNS(=O)(=O)c1ccc2nc(SCC(=O)c3ccccc3OC)[nH]c2c1	0.7	28	-1.8	99*	-1.8	6
O=C(NC(Cc1ccccc1)C(=O)O)/C(=C/c1ccc([N+](=O)[O-])cc1)NC(=O)c1ccccc1Br (stereo not drawn)	1	-2	.	-2	-0.046	-7
Cc1ccc(C(=O)CC(=O)c2cc(Cl)ccc2O)cc1	0.9	15	1	99*	.	62*
CCOC(=O)C(=NC(C)(C)C)NNc1cc(Cl)ccc1Cl	0.8	17	-0.62	-3	1.4	53
